How the values were obtained:
Nucleic Acid [1] = settings: Bos taurus; 25 uM
Nucleic Acid [2] = test: Compound was evaluated for relative maximum velocity (Vmax) at a concentration of 0 uM on calf DNA polymerase alpha as a function of nucleotide substrate concentration; type: nucleic-acid assay; settings: Bos taurus
Method in brief: (§1)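 Kinetic runs used calf thymus pol α or rat pol β (0.05 units each) preincubated with compound at 0 °C for 10 min in Tris–HCl pH 7.5/DTT/glycerol/EDTA buffer. Either poly(dA)/oligo(dT)12–18 (2/1) template-primer or dTTP substrate was varied. Km and Vmax came from double reciprocal plots, Ki from Dixon plots.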

Nucleic Acid [3] = settings: Bos taurus; 50 uM
Nucleic Acid [4] = test: Compound was evaluated for relative maximum velocity (Vmax) at a concentration of 0 uM on calf DNA polymerase alpha as a function of DNA template primer dose; type: nucleic-acid assay; settings: Bos taurus
Method in brief: as §1

Nucleic Acid [5] = settings: Bos taurus; 50 uM; remark: listed apart in the source
Nucleic Acid [6] = settings: Bos taurus; 25 uM; remark: listed apart in the source
Nucleic Acid [7] = settings: Bos taurus; 25 uM; remark: listed apart in the source
Nucleic Acid [8] = settings: Bos taurus; 25 uM; remark: listed apart in the source
Nucleic Acid [9] = test: Compound was evaluated for Michaelis constant at a concentration of 0 uM on calf DNA polymerase alpha as a function of DNA template primer dose; type: nucleic-acid assay; settings: Bos taurus
Method in brief: as §1

Nucleic Acid [10] = test: Compound was evaluated for relative maximum velocity (Vmax) at a concentration of 10 uM on calf DNA polymerase alpha as a function of nucleotide substrate concentration; type: nucleic-acid assay; settings: Bos taurus
Method in brief: as §1

Nucleic Acid [11] = test: Compound was evaluated for relative maximum velocity (Vmax) at a concentration of 10 uM on calf DNA polymerase alpha as a function of template primer dose; type: nucleic-acid assay; settings: Bos taurus
Method in brief: as §1

Nucleic Acid [12] = test: Michaelis constant at a concentration of 5 uM on calf DNA polymerase alpha as a function of nucleotide substrate concentration; type: nucleic-acid assay; settings: Bos taurus
Method in brief: as §1

Nucleic Acid [13] = test: Compound was evaluated for relative maximum velocity (Vmax) at a concentration of 5 uM on calf DNA polymerase alpha as a function of nucleotide substrate concentration; type: nucleic-acid assay; settings: Bos taurus
Method in brief: as §1

Nucleic Acid [14] = test: Compound was evaluated for relative maximum velocity (Vmax) at a concentration of 5 uM on calf DNA polymerase alpha as a function of template primer dose; type: nucleic-acid assay; settings: Bos taurus
Method in brief: as §1

[15] = test system: C[C@H](CCC(=O)O)[C@H]1CC[C@H]2[C@@H]3CCC4C[C@@H](OC(=O)CCNC(=O)CCCCCNC(=O)CCCCCNC(=O)CCCCC5SCC6NC(=O)NC65)CC[C@]4(C)[C@H]3CC[C@]12C; test: Michaelis constant at a concentration of 20 uM on rat DNA polymerase beta as a function of template primer dose
Method in brief: as §1

[16] = test system: C[C@H](CCC(=O)O)[C@H]1CC[C@H]2[C@@H]3CCC4C[C@@H](O)CC[C@]4(C)[C@H]3CC[C@]12C; settings: 5 uM
[17] = test system: C[C@H](CCC(=O)O)[C@H]1CC[C@H]2[C@@H]3CCC4C[C@@H](OC(=O)CCNC(=O)CCCCCNC(=O)CCCCCNC(=O)CCCCC5SCC6NC(=O)NC65)CC[C@]4(C)[C@H]3CC[C@]12C; test: Compound was evaluated for relative maximum velocity (Vmax)at a concentration of 10 uM on rat DNA polymerase beta as a function of nucleotide substrate concentration
Method in brief: (§2)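 Rat DNA pol β (0.05 units) was used. Compound was dissolved in DMSO, sonicated 30 s, and preincubated with enzyme for 10 min at 0 °C in 50 mM Tris–HCl (pH 7.5), 1 mM dithiothreitol, 50% glycerol and 0.1 mM EDTA. It was then added to the standard reaction. Template-primer poly(dA)/oligo(dT)12–18 (2/1) or dTTP substrate was varied. Km and Vmax came from double reciprocal plots.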

[18] = test system: C[C@H](CCC(=O)O)[C@H]1CC[C@H]2[C@@H]3CCC4C[C@@H](OC(=O)CCNC(=O)CCCCCNC(=O)CCCCCNC(=O)CCCCC5SCC6NC(=O)NC65)CC[C@]4(C)[C@H]3CC[C@]12C; test: Compound was evaluated for relative maximum velocity (Vmax) at a concentration of 10 uM on rat DNA polymerase beta as a function of template primer dose
Method in brief: as §2

[19] = test system: C[C@H](CCC(=O)O)[C@H]1CC[C@H]2[C@@H]3CCC4C[C@@H](O)CC[C@]4(C)[C@H]3CC[C@]12C; settings: 10 uM
[20] = test system: C[C@H](CCC(=O)O)[C@H]1CC[C@H]2[C@@H]3CCC4C[C@@H](OC(=O)CCNC(=O)CCCCCNC(=O)CCCCCNC(=O)CCCCC5SCC6NC(=O)NC65)CC[C@]4(C)[C@H]3CC[C@]12C; test: Michaelis constant at a concentration of 10 uM on rat DNA polymerase beta as a function of template primer dose
Method in brief: as §1

[21] = test system: C[C@H](CCC(=O)O)[C@H]1CC[C@H]2[C@@H]3CCC4C[C@@H](O)CC[C@]4(C)[C@H]3CC[C@]12C; settings: 5 uM; remark: listed apart in the source
[22] = test system: C[C@H](CCC(=O)O)[C@H]1CC[C@H]2[C@@H]3CCC4C[C@@H](OC(=O)CCNC(=O)CCCCCNC(=O)CCCCCNC(=O)CCCCC5SCC6NC(=O)NC65)CC[C@]4(C)[C@H]3CC[C@]12C; test: Michaelis constant at a concentration of 0 uM on rat DNA polymerase beta as a function of template primer dose
Method in brief: as §1

[23] = test system: C[C@H](CCC(=O)O)[C@H]1CC[C@H]2[C@@H]3CCC4C[C@@H](O)CC[C@]4(C)[C@H]3CC[C@]12C; settings: 0 uM
[24] = test system: C[C@H](CCC(=O)O)[C@H]1CC[C@H]2[C@@H]3CCC4C[C@@H](OC(=O)CCNC(=O)CCCCCNC(=O)CCCCCNC(=O)CCCCC5SCC6NC(=O)NC65)CC[C@]4(C)[C@H]3CC[C@]12C; test: Michaelis constant at a concentration of 0 uM on rat DNA polymerase beta as a function of nucleotide substrate concentration
Method in brief: as §2

[25] = test system: C[C@H](CCC(=O)O)[C@H]1CC[C@H]2[C@@H]3CCC4C[C@@H](O)CC[C@]4(C)[C@H]3CC[C@]12C; settings: 5 uM; remark: listed apart in the source
[26] = test system: C[C@H](CCC(=O)O)[C@H]1CC[C@H]2[C@@H]3CCC4C[C@@H](OC(=O)CCNC(=O)CCCCCNC(=O)CCCCCNC(=O)CCCCC5SCC6NC(=O)NC65)CC[C@]4(C)[C@H]3CC[C@]12C; test: Michaelis constant at a concentration of 20 uMon rat DNA polymerase beta as a function of nucleotide substrate concentration; settings: 20 uM
Method in brief: as §1

[27] = test system: C[C@H](CCC(=O)O)[C@H]1CC[C@H]2[C@@H]3CCC4C[C@@H](OC(=O)CCNC(=O)CCCCCNC(=O)CCCCCNC(=O)CCCCC5SCC6NC(=O)NC65)CC[C@]4(C)[C@H]3CC[C@]12C; test: Michaelis constant at a concentration of 10 uM on rat DNA polymerase beta as a function of nucleotide substrate concentration
Method in brief: as §1

[28] = test system: C[C@H](CCC(=O)O)[C@H]1CC[C@H]2[C@@H]3CCC4C[C@@H](O)CC[C@]4(C)[C@H]3CC[C@]12C; settings: 10 uM; remark: listed apart in the source
[29] = test system: C[C@H](CCC(=O)O)[C@H]1CC[C@H]2[C@@H]3CCC4C[C@@H](O)CC[C@]4(C)[C@H]3CC[C@]12C; settings: 5 uM; remark: listed apart in the source

Compound: C[C@H](CCC(=O)O)[C@H]1CC[C@H]2[C@@H]3CCC4C[C@@H](O)CC[C@]4(C)[C@H]3CC[C@]12C (stereo partly specified)
- Vmax (Nucleic Acid [1]): 31.3 pM/h
- Vmax (Nucleic Acid [2]): 29.2 pM/h
- Vmax (Nucleic Acid [3]): 17.7 pM/h
- Vmax (Nucleic Acid [4]): 55.6 pM/h
- Vmax (Nucleic Acid [5]): 14.8 pM/h
- Vmax (Nucleic Acid [6]): 24.9 pM/h
- Km (Nucleic Acid [7]): 1.65 µM
- Km (Nucleic Acid [8]): 13 µM

Compound: C[C@H](CCC(=O)O)[C@H]1CC[C@H]2[C@@H]3CCC4C[C@@H](OC(=O)CCNC(=O)CCCCCNC(=O)CCCCCNC(=O)CCCCC5SCC6NC(=O)NC65)CC[C@]4(C)[C@H]3CC[C@]12C (stereo partly specified)
- Vmax (Nucleic Acid [2]): 29.2 pM/h
- Km (Nucleic Acid [9]): 13 µM
- Vmax (Nucleic Acid [10]): 17.8 pM/h
- Vmax (Nucleic Acid [4]): 55.6 pM/h
- Vmax (Nucleic Acid [11]): 21.3 pM/h
- Km (Nucleic Acid [12]): 1.65 µM
- Vmax (Nucleic Acid [13]): 24.3 pM/h
- Vmax (Nucleic Acid [14]): 33.5 pM/h

Compound: DNA polymerase beta (Rattus norvegicus) (from UniProt P06766)
- Km [15]: 21.7 µM
- Km [16]: 6.28 µM
- Vmax [17]: 62.5 pMl hr-1
- Vmax [18]: 111 pMl hr-1
- Km [19]: 18.3 µM
- Km [20]: 9.98 µM
- Km [21]: 9.41 µM
- Km [22]: 6.47 µM
- Km [23]: 3.05 µM
- Km [24]: 3.05 µM
- Vmax [25]: 111 pMl hr-1
- Km [26]: 9.49 µM
- Km [27]: 6.67 µM
- Km [28]: 7.86 µM
- Vmax [29]: 62.5 pMl hr-1

Source: ChEMBL document CHEMBL1135021, “Biotinylated lithocholic acids for affinity chromatography of mammalian DNA polymerases alpha and beta” (Bioorg Med Chem Lett, 2002)
